An excerpt weighted towards active compounds, which were near 2.5% of everything screened.
TRPC4 PAM: allosteric potentiators of mouse TRPC4 channel; HEK293 TRPC4beta/mu-opioid, DAMGO EC20, Fluo-4 Ca2+ flux; stronger effect = higher value; B-score at 10 µM; 310,000 tested, 0.42% active;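 active = B-score of calcium response area above 5 SD of library B-scores, with initial fluorescence ratio within 5 SD of library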;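 also: B-score of integrated fluorescence ratio over time as area under calcium response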
Pemphigus Ab inh: blocks pemphigus antibody binding to human desmoglein-3 | DSG3-coupled beads, scFv-anti-DSG3-GFP binding, flow cytometry; stronger effect = lower value | binding (percent of control), % at 10 µM | AID 588358 | 310,000 tested, 0.48% active | P32926;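 active = binding more than 3 SD below its plate's average and above zero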;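 also: hits lower antibody fragment binding to DSG3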
TRPC4 inh: TRPC4 (mouse) channel inhibition; Q9QUQ5; HEK293 TRPC4beta/mu-opioid, DAMGO-evoked Fluo4 calcium flux; stronger effect = lower value; B-score at 10 µM; 300,000 tested, 0.39% active; AID 2247;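 active = B-score over 3 SD under the library average, no early fluorescence shift, positive overall ratio signal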
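test system = HEK293 cells with stable TRPC4beta plus mu-opioid receptor expression | detection = Fluo4 Ca2+ flux fluorescence | read-out = integrated fluorescence ratio relative to baseline, converted to per-well B score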
TRPC6 act: mouse TRPC6 channel activation; B-score at 10 µM; HEK293-TRPC6 membrane potential dye fluorescence; stronger effect = higher value; AID 2550; 310,000 tested, 0.13% active; Q61143;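 active = B-score of the integrated fluorescence ratio above library mean plus 3 SD, and starting fluorescence ratio within library mean plus 5 SD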;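 also: higher score means more depolarization so channel activation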
TRPC6 inhibitor: blocks the mouse TRPC6 cation channel; Q61143; 310,000 tested, 1.1% active; HEK293-TRPC6, membrane potential dye, ACh-evoked depolarization; stronger effect = lower value; B-score at 10 µM;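 active = B-score under library mean minus 3 SD, initial fluorescence not abnormally high, positive integrated signal ratio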;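 also: B-score derived from integrated fluorescence ratio over the kinetic read; more negative B-score means stronger inhibition of depolarization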
TRPC4 agonist: activators of mouse TRPC4 channel. HEK293 TRPC4beta/mu-opioid, Fluo4 calcium fluorescence; stronger effect = higher value. B-score at 10 µM. 310,000 tested, 0.49% active. AID 2237;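 active = B-score above 5 SD of library B-scores, and initial fluorescence ratio not above library mean plus 5 SD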;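 also: positive B-score marks a calcium rise read as TRPC4 activation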
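Incubation: 45 min room-temperature Fluo4 loading, 110 s read / System: HEK293 cells stably co-expressing mouse TRPC4beta and mu-opioid receptor / Signal: Fluo4 fluorescence, kinetic / Control set: buffer (low) and maximal DAMGO (high) / Measure: integrated baseline-normalised fluorescence ratio, converted to per-well B score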
HEK293 TRPC6 ctr: counter-screen for TRPC6 modulators: effect in parental HEK293 cells. shares compounds with TRPC6 inhibitor. membrane potential dye fluorescence. membrane potential signal change, % at 10 µM. 2,400 tested, 51% active;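 active = membrane potential signal moves up or down beyond 5 SD from buffer-only wells, on both duplicate plates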
HEK293 MPD ctr 2: parental HEK293 nonspecific activity of TRPC6 modulators, second screen; AID 488926; 2,400 tested, 14% active; membrane potential dye fluorescence; after compound, maximal acetylcholine stimulation; shares compounds with TRPC6 inhibitor; inhibition, % at 10 µM;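 active = membrane potential signal drops by more than 5 SD from the mean control signal, in both duplicate plates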;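 also: plate controls were acetylcholine ECmax control wells for no effect and buffer only wells for full effect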
TRPC4/MOR mod: tests whether TRPC6 modulators also affect mouse TRPC4. 2,400 tested, 69% active. HEK293 TRPC4/mu-opioid, membrane potential fluorescence. percent change from control (negative = decrease, positive = increase), % at 10 µM. shares compounds with TRPC6 inhibitor;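 active = membrane potential signal moved up or down beyond 5 SD of buffer control wells, in both duplicate plates, actives on both sides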;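 also: plate controls were assay buffer wells for no effect and DAMGO maximal-effect wells for full effect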
TRPC4 ctr inh 2: second selectivity test of TRPC6 modulators against mouse TRPC4; inhibition, % at 10 µM; HEK293 TRPC4/mu-opioid, membrane potential dye fluorescence; stimulated with maximal-effect DAMGO; AID 488928; shares compounds with TRPC6 inhibitor; 2,400 tested, 55% active;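 active = drop in membrane potential signal beyond 5 SD of the control wells in both duplicate plates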;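 also: TRPC4 counter screen for TRPC6 hits run under conditions tuned for TRPC6 not TRPC4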
TRPC6 block conf: mouse TRPC6 inhibitor confirmation; shares compounds with TRPC6 inhibitor; HEK293-TRPC6, membrane potential dye, ACh-evoked depolarization; inhibition, % at 10 µM; 3,300 tested, 43% active; AID 488960;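 active = fluorescence ratio falls more than 5 SD below the full-stimulation control mean, in both duplicate runs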;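 also: integrated fluorescence ratio of peak minus minimum over baseline after agonist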
TRPC6 act confirm: confirmation of mouse TRPC6 activators. shares compounds with TRPC6 inhibitor. HEK293-TRPC6 membrane potential dye fluorescence, FDSS. activation, % at 10 µM. 2,800 tested, 11% active. AID 488961;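 active = ratio signal rise beyond 5 SD above unstimulated control wells' mean, seen in both duplicate runs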;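 also: plate controls were buffer EC0 wells for no effect and acetylcholine ECmax response for full effect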
An asterisk follows results filed as active.

Results for Nc1ccc(N2CCOCC2)cc1C(F)(F)F ?
TRPC4 PAM: inactive; Pemphigus Ab inh: 112; TRPC4 inh: inactive; TRPC6 act: inactive; TRPC6 inhibitor: inactive; TRPC4 agonist: inactive

What do the screens show for `CC(C)NC(=O)N(C)C[C@H]1Oc2c(cccc2N(C)C)C(=O)N([C@H](C)CO)C[C@@H]1C`?
Pemphigus Ab inh: 104

How did CC(=O)c1cnc(Nc2nc(C)c3ccc(C)cc3n2)nc1C do in these assays?
TRPC4 PAM: inactive; Pemphigus Ab inh: 100; TRPC4 inh: inactive; TRPC6 act: inactive; TRPC6 inhibitor: -5.7*; TRPC4 agonist: inactive; HEK293 TRPC6 ctr: -154%*; HEK293 MPD ctr 2: 81%*; TRPC4/MOR mod: -20%*; TRPC4 ctr inh 2: inactive; TRPC6 block conf: inactive; TRPC6 act confirm: inactive

What do the screens show for `Cc1ccc(S(=O)(=O)N2CCN(c3ccc([N+](=O)[O-])c4cccnc34)CC2)cc1`?
TRPC4 PAM: inactive; Pemphigus Ab inh: 98; TRPC4 inh: inactive; TRPC6 act: inactive; TRPC6 inhibitor: inactive; TRPC4 agonist: inactive

What do the screens show for `CN1CCN(c2nc3c(c(=O)[nH]c(=O)n3C)n2CCCSc2nnnn2-c2ccccc2)CC1`?
TRPC4 PAM: inactive; Pemphigus Ab inh: 107; TRPC4 inh: inactive; TRPC6 act: inactive; TRPC6 inhibitor: -6.5*; TRPC4 agonist: inactive; HEK293 TRPC6 ctr: -212%*; HEK293 MPD ctr 2: inactive; TRPC4/MOR mod: -28%*; TRPC4 ctr inh 2: inactive; TRPC6 block conf: inactive; TRPC6 act confirm: inactive

Results for COc1ccc(C(=O)N/N=C(\CCC(=O)O)c2ccc(C(C)(C)C)cc2)cc1OC ?
TRPC4 PAM: inactive; Pemphigus Ab inh: 98; TRPC4 inh: inactive; TRPC6 act: inactive; TRPC6 inhibitor: inactive; TRPC4 agonist: inactive

How did O=C(O)C1C2C=CC(C2)C1C(=O)Nc1ccc2c(c1)OCCO2 (configuration not stated) do in these assays?
TRPC4 PAM: inactive; TRPC4 inh: inactive; TRPC6 act: inactive; TRPC6 inhibitor: inactive; TRPC4 agonist: inactive

Results for CCOC(=O)c1cnc2c(ccc3ccccc32)c1NCCCN(C)C ?
TRPC4 PAM: inactive; Pemphigus Ab inh: 118; TRPC4 inh: inactive; TRPC6 act: inactive; TRPC6 inhibitor: -6.4*; TRPC4 agonist: inactive; HEK293 TRPC6 ctr: inactive; HEK293 MPD ctr 2: 70%*; TRPC4/MOR mod: inactive; TRPC4 ctr inh 2: 56%*; TRPC6 block conf: 48%*; TRPC6 act confirm: inactive

High-throughput results as filed in PubChem BioAssay.
